# According to PMC7181320 (ACS Central Science, 2020):
# “Also recorded” adds a separate entry of the source. Read-outs that look alike come from different tables or passages of the source.
# Experiments:
# [1] = target: Y106F N-His6-FhuD2 (Staphylococcus aureus, UniProt Q7BGA5, Y130F); experiment: Intrinsic Trp fluorescence quenching binding assay, FhuD2 mutant Y106F; parameters: species or system S. aureus; details: FhuD2 variant Y106F
# [2] = target: T1, Y169F N-His6-FhuD2 (Staphylococcus aureus, UniProt Q7BGA5, Y193F); experiment: Intrinsic Trp fluorescence quenching binding assay, FhuD2 mutant Y169F; parameters: species or system S. aureus; details: FhuD2 variant Y169F
# T1 sequence (Q7BGA5 25-302 Y193F): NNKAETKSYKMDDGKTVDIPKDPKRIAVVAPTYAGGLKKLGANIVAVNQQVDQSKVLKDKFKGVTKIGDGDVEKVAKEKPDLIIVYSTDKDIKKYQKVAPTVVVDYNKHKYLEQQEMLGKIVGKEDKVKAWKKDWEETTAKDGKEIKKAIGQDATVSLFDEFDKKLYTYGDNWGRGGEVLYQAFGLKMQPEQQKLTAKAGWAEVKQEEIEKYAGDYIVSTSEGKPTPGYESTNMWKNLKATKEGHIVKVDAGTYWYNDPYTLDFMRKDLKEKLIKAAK
# [3] = target: N-His6-FhuD2 (Staphylococcus aureus, UniProt Q7BGA5); experiment: Intrinsic Trp fluorescence quenching binding assay, wild-type N-His6-FhuD2; parameters: species or system S. aureus
# Summary of the method: (§1)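 Purified SBP constructs, truncated with an N-terminal His6 tag replacing the signal peptide. Binding of the fluorescent desferrioxamine probe, in metal-free and ferric forms, was read as quenching of the protein's intrinsic Trp fluorescence.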
# [4] = target: N-His6-YxeB (Bacillus subtilis, UniProt P54941); experiment: Intrinsic Trp fluorescence quenching binding assay, wild-type N-His6-YxeB; parameters: species or system B. subtilis
# Summary of the method: as §1
# [5] = target: T2, W173A N-His6-FhuD2 (Staphylococcus aureus, UniProt Q7BGA5, W197A); experiment: Intrinsic Trp fluorescence quenching binding assay, FhuD2 mutant W173A; parameters: species or system S. aureus; details: FhuD2 variant W173A
# T2 sequence (Q7BGA5 25-302 W197A): T1 sequence (Q7BGA5 25-302 Y193F)
# [6] = target: T3, Y167F N-His6-FhuD2 (Staphylococcus aureus, UniProt Q7BGA5, Y191F); experiment: Intrinsic Trp fluorescence quenching binding assay, FhuD2 mutant Y167F; parameters: species or system S. aureus; details: FhuD2 variant Y167F
# T3 sequence (Q7BGA5 25-302 Y191F): T1 sequence (Q7BGA5 25-302 Y193F)
# [7] = target: Y256F N-His6-FhuD2 (Staphylococcus aureus, UniProt Q7BGA5, Y280F); experiment: Intrinsic Trp fluorescence quenching binding assay, FhuD2 mutant Y256F; parameters: species or system S. aureus
# [8] = target: T4, R175A N-His6-FhuD2 (Staphylococcus aureus, UniProt Q7BGA5, R199A); experiment: Intrinsic Trp fluorescence quenching binding assay, FhuD2 mutant R175A; parameters: species or system S. aureus; details: FhuD2 variant R175A
# T4 sequence (Q7BGA5 25-302 R199A): T1 sequence (Q7BGA5 25-302 Y193F)
# [9] = target: T5, Y254F N-His6-FhuD2 (Staphylococcus aureus, UniProt Q7BGA5, Y278F); experiment: Intrinsic Trp fluorescence quenching binding assay, FhuD2 mutant Y254F; parameters: species or system S. aureus; details: FhuD2 variant Y254F
# T5 sequence (Q7BGA5 25-302 Y278F): T1 sequence (Q7BGA5 25-302 Y193F)
# [10] = target: T6, W255A N-His6-FhuD2 (Staphylococcus aureus, UniProt Q7BGA5, W279A); experiment: Intrinsic Trp fluorescence quenching binding assay, FhuD2 mutant W255A; parameters: species or system S. aureus; details: FhuD2 variant W255A
# T6 sequence (Q7BGA5 25-302 W279A): T1 sequence (Q7BGA5 25-302 Y193F)
# [11] = system: FhuD2; experiment: FhuD2-catalyzed iron exchange from holo-Tf to DFO-NBD with additives; assay type: biochemical, S. aureus; details: 25 mM additive, 4 μM holo-Tf, 2 μM DFO-NBD
# Summary of the method: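 FhuD2 is a truncated S. aureus construct with the N-terminal signal peptide replaced by an N-terminal His6 tag, used at 100 nM with holo-transferrin as iron donor. The reaction is started by adding the DFO-NBD probe, and fluorescence (ex 475 nm, em 560 nm) is monitored continuously. Quenching is expressed as percentage change relative to a control containing DFO-NBD and FhuD2 without iron donor.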
# [12] = system: SBPs (FhuD2 or YxeB); assay type: biochemical, S. aureus and B. subtilis; details: SBP-catalyzed exchange, FhuD2 and YxeB
# Summary of the method: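 Truncated SBPs (FhuD2 or YxeB), each expressed with an N-terminal His6 tag in place of the signal peptide, at 100 nM with 4 μM ferric donor (FOB, FOE or human holo-transferrin). Started by adding 2 μM DFO-NBD probe, then fluorescence followed continuously (ex 475 nm; em 565 nm). Percent change in relative emission taken at 15 min against a matching no-SBP reaction.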
# [13] = Apparent KFe measurement by EDTA competition assay; assay type: physicochemical; details: 1.2 equiv EDTA, HEPES buffer pH 7.4
# Summary of the method: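 Ferric siderophore (ferrioxamine B or E) treated with 1.2 equiv EDTA, with or without stoichiometric FhuD2. Remaining ferric siderophore is followed continuously by absorbance at 427 nm and expressed as relative percentage remaining. Apparent log KFe is calculated from the decay plots. At least two independent trials are run, with standard deviations reported.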
# [14] = target: T7, FhuD2 (Staphylococcus aureus, UniProt Q7BGA5); experiment: Intrinsic Trp fluorescence quenching; assay type: binding; details: read-out: app Kd; SD, n = 2; cited from earlier work
# [15] = target: R175A (Staphylococcus aureus, UniProt Q7BGA5, R199A); experiment: Intrinsic Trp fluorescence quenching; assay type: binding; details: read-out: app Kd; SD, n = 2
# [16] = target: Y169F (Staphylococcus aureus, UniProt Q7BGA5, Y193F); experiment: Intrinsic Trp fluorescence quenching; assay type: binding; details: read-out: app Kd; SD, n = 2
# [17] = target: Y254F (Staphylococcus aureus, UniProt Q7BGA5, Y278F); experiment: Intrinsic Trp fluorescence quenching; assay type: binding; details: read-out: app Kd; SD, n = 2
# [18] = target: Y256F (Staphylococcus aureus, UniProt Q7BGA5, Y280F); experiment: Intrinsic Trp fluorescence quenching; assay type: binding; details: read-out: app Kd; SD, n = 2
# [19] = target: Y106F (Staphylococcus aureus, UniProt Q7BGA5, Y130F); experiment: Intrinsic Trp fluorescence quenching; assay type: binding; details: read-out: app Kd; SD, n = 2
# [20] = 25 °C; cited from earlier work
# [21] = target: FhuD2 Y256F (S. aureus); experiment: other fluorescence titration
# [22] = target: W255A (Staphylococcus aureus, UniProt Q7BGA5, W279A); experiment: Intrinsic Trp fluorescence quenching; assay type: binding; details: read-out: app Kd; SD, n = 2
# [23] = target: T7, FhuD2; experiment: Intrinsic Trp fluorescence quenching; assay type: binding; details: read-out: app Kd; SD, n = 2
# [24] = target: W173A (Staphylococcus aureus, UniProt Q7BGA5, W197A); experiment: Intrinsic Trp fluorescence quenching; assay type: binding; details: read-out: app Kd; SD, n = 2
# Chain of N-His6-YxeB (P54941 21-321): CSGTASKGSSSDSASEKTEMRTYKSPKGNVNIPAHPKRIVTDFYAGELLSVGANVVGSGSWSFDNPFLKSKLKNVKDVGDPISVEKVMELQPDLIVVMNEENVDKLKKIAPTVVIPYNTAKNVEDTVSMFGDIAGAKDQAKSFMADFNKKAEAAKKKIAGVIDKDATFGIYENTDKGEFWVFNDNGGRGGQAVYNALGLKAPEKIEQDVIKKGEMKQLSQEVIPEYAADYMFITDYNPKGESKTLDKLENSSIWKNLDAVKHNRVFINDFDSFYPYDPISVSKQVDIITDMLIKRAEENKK
# Chain of human holo-transferrin (P02787 20-698): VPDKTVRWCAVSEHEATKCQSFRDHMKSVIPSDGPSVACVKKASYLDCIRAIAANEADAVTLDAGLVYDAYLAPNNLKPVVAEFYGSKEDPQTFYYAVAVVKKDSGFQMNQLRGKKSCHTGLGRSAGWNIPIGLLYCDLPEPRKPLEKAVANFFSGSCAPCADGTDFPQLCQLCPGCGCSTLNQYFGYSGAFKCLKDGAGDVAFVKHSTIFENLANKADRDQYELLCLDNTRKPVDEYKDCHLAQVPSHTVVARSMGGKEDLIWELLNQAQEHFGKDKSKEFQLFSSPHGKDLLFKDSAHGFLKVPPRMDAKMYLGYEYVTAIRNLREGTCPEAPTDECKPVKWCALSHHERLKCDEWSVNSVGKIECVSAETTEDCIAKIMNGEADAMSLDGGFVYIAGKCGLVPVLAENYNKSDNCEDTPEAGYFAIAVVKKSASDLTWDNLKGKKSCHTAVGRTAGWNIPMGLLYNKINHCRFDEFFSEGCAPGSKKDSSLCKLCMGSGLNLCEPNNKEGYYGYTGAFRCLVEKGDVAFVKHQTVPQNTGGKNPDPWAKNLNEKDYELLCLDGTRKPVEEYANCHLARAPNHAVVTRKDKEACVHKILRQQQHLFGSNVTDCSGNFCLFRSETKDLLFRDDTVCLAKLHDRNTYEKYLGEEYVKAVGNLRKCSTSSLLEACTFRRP
compound,measurement,setting,value
"CC(=O)N(O)CCCCCNC(=O)CCC(=O)N(O)CCCCCNC(=O)CCC(=O)N(O)CCCCCN [DFOB, desferrioxamine B]",Kd,[1]; app Kd,80 ± 20 nM
same,Kd,[2]; app Kd,70 ± 10 nM
same,Kd,[3],90 ± 10 nM
same,Kd,[4],30 ± 20 nM
same,Kd,[5]; app Kd,100 ± 50 nM
same,Kd,[6]; app Kd,60 ± 9 nM
same,Kd,[7],80 ± 30 nM
same,Kd,[8]; app Kd,40 ± 9 nM
same,Kd,[9]; app Kd,50 ± 10 nM
same,Kd,[10]; app Kd,60 ± 20 nM
O=C([O-])O.[Na+] [NaHCO3],effect on FhuD2-catalyzed exchange of iron from holo-Tf to DFO-NBD,[11],no apparent effect
"CC(=O)N([O-])CCCCCNC(=O)CCC(=O)N([O-])CCCCCNC(=O)CCC(=O)N([O-])CCCCCN.[Fe+3] [FOB, ferrioxamine B]",ability to serve as ferric iron donor to DFO-NBD,[12],serve as a donor of ferric iron; also recorded: serve as iron donor substrates
same,apparent log KFe,[13]; 1:1 stoichiometric complex with FhuD2,28.5 ± 0.1
same,apparent log KFe,[13]; no FhuD2,30.3 ± 0.4
same,Kd,[1]; read-out: app Kd,40 ± 8 nM
same,Kd,[14],30 ± 6 nM
same,Kd,[2]; read-out: app Kd,40 ± 9 nM
same,Kd,[15],30 ± 9 nM
same,Kd,[16],40 ± 9 nM
same,Kd,[5]; read-out: app Kd,60 ± 8 nM
same,Kd,[6]; read-out: app Kd,40 ± 6 nM
same,Kd,[17],10 ± 2 nM
same,Kd,"[7]; read-out: app Kd, FhuD2 variant Y256F",60 ± 10 nM
same,Kd,[18],60 ± 10 nM
same,Kd,[19],40 ± 8 nM
same,Kd,[9]; read-out: app Kd,10 ± 2 nM
same,Kd,[10]; read-out: app Kd,60 ± 50 nM
"CC(=O)N([O-])CCCCCNC(=O)CCC(=O)N([O-])CCCCCNC(=O)CCC(=O)N([O-])CCCCCNc1ccc([N+](=O)[O-])c2nonc12.[Fe+3] [FO-NBD, ferrioxamine B-2-(4-nitro-2,1,3-benzoxadiazol-7-yl) conjugate]",apparent log KFe,[13]; no FhuD2,30.8 ± 0.3
same,app Kd,"[3]; wild-type N-His6-FhuD2 100 nM, TBS buffer pH 7.4, one site binding model",nanomolar affinity
same,app Kd,"[4]; wild-type N-His6-YxeB 100 nM, TBS buffer pH 7.4, one site binding model",nanomolar affinity
"transferrin: human ferric holo-transferrin, host iron source and iron donor substrate",Kd,[2]; read-out: app Kd,110 ± 20 nM
same,log KFe,[20],≈ 22
same,Kd,[5]; read-out: app Kd,140 ± 30 nM
same,Kd,[6]; read-out: app Kd,80 ± 20 nM
same,Kd,[8]; read-out: app Kd,110 ± 30 nM
same,Kd,[9]; read-out: app Kd,90 ± 20 nM
same,Kd,[10]; read-out: app Kd,110 ± 80 nM
human holo-transferrin (from UniProt P02787 20-698) (natural protein),Kd,[21],70 nM
"O=C1CCC(=O)N(O)CCCCCNC(=O)CCC(=O)N(O)CCCCCNC(=O)CCC(=O)N(O)CCCCCN1.[Fe+3] [FOE, ferrioxamine E]",Kd,[22],30 ± 9 nM
same,Kd,[16],20 ± 2 nM
same,Kd,[23],50 ± 6 nM
same,Kd,[18],40 ± 20 nM
same,Kd,[24],90 ± 30 nM
same,Kd,[19],80 ± 10 nM
